The nature of series [1]: Lipophilicity in 1-octanol/phosphate buffer at pH 7.4 assessed as distribution ratio by shake flask method. Format: physicochemical. The conditions noted are these: octanol/water. The procedure, abridged: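 Shake-flask method at room temperature with mutually saturated phases: compound 100 µM final in 0.1 M phosphate buffer pH 7.4 containing 0.15 M KCl, shaken with 1-octanol for 3 h. Phases separated by 1 h centrifugation; both measured by UV spectrophotometry. D is organic/aqueous total concentration; mean ± SD of ≥3 experiments.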

The target in series [2] is T1, Aldo-keto reductase family 1 member B1 (Rattus norvegicus, UniProt P07943). As to the kind of experiment: Inhibition of Wistar rat lens aldose reductase 2. The method, boiled down:
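Lens ALR2 partially purified from male Wistar rats (8–9 weeks). Reaction: 4.67 mM D,L-glyceraldehyde, 0.11 mM NADPH, 0.067 M phosphate pH 6.2; started with substrate, NADPH loss at 340 nm read 4 min after 1 min lag at 30 °C. Blank lacks substrate and includes inhibitor. IC50 from semilog curves, ≥4 concentrations giving 25–75% inhibition.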

The nature of series [3]: Inhibition of Wistar rat kidney aldose reductase 1. The method, boiled down: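 ALR1 partially purified from male Wistar rat kidney by ammonium sulfate fractionation and DEAE treatment. NADPH consumption followed at 340 nm with 20 mM D-glucuronate and 0.12 mM NADPH in 0.1 M phosphate pH 7.2 at 37 °C; inhibitor also in blank. IC50 from linear part of semilog curves, ≥4 concentrations spanning 25–75% inhibition.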

Series [4] deals with T1, Aldo-keto reductase family 1 member B1. As to the kind of experiment: Inhibition of Wistar rat lens aldose reductase 2 using NADPH as substrate. The method, boiled down:
(§1)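 Kinetic mode of rat lens ALR2 inhibition from double-reciprocal plots of initial velocity, with D,L-glyceraldehyde or NADPH concentration varied, with or without inhibitor (e.g. 20 µM); NADPH consumption read at 340 nm. Kinetic parameters given as mean ± SD of at least three experiments.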

The target is the same in series [5]. As to the kind of experiment: Inhibition of Wistar rat lens aldose reductase 2 using D,L-glyceraldehyde as substrate. The method, boiled down: as §1
Series [6] can be described thus: Antioxidant activity assessed as inhibition of AAPH-induced peroxidation of DOPC liposome after 80 mins by thiocyanate method. Format: functional. The method, boiled down: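 DOPC unilamellar liposomes (0.8 mM final) in 20 mM phosphate buffer pH 7.4 with AAPH initiator (10 mM final) and varying test concentrations at 50 °C. Aliquots extracted with ice-cold CHCl3/MeOH (2:1) containing BHT; lipid hydroperoxides measured by thiocyanate method, absorbance at 500 nm. IC50 taken at 80 min.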

Series [7] is described as follows: Dissociation constant, basic pKa of compound. Format: physicochemical. The method, boiled down: (§2)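 Potentiometric titration with glass/saturated calomel electrodes: compound about 2 mM in water, acidified with 0.1 M HCl to pH about 1.8, titrated with 0.1 M NaOH at 22 °C ± 1 °C, ionic strength held at 0.1 M with KCl.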
Series [8] can be described thus: Dissociation constant, acidic pKa of compound. Format: physicochemical. The procedure, abridged: as §2

For the molecule `CN1CC[C@@H]2Nc3ccc(CC(=O)[O-])cc3[C@@H]2C1.[K+]` (racemic), the D in series [1] is on record as less than 0.1. Besides, the midpoint of inhibition in series [2], the IC50, lay at 381 µM.
In the case of `CN1CCc2[nH]c3ccc(CC(=O)[O-])cc3c2C1.[K+]`, the IC50 in series [3] was 3080 µM; in series [2] it was 54 µM. The D in series [1] is 0.13.
The molecule `O=C(O)Cc1nn(Cc2nc3cc(C(F)(F)F)ccc3s2)c(=O)c2ccccc12` [ZOPOLRESTAT] yielded an IC50 in series [2] of 0.005 µM.
On to `CCCC(CCC)C(=O)O` [VALPROIC ACID], for which, in series [3], it took 56.1 µM to reach half-maximal inhibition (IC50).
For the molecule `O=C([O-])Cc1ccc2[nH]c3c(c2c1)CN(CCc1ccccc1)CC3.[K+]`, the half-inhibitory concentration (IC50) was determined as 603 µM in series [3] and 16.7 µM in series [2]. The Ki in series [4] turned out to be 10.5 µM; in series [5] it was 17.7 µM. The D in series [1] was 0.51.
As for `Cc1c(C)c2c(c(C)c1O)CCC(C)(C(=O)O)O2` (stereo not given) [TROLOX], the IC50 in series [6] came out at 93.5 µM.
Take `Cc1ccc2[nH]c3c(c2c1)CN(C)CC3` [DEHYDROSTOBADINE]: the concentration for half-maximal inhibition (IC50) in series [6] was 72.7 µM; in series [2], greater than 1000 µM. Also, the D in series [1] came out at 6.
Turning to `O=C([O-])Cc1ccc2c(c1)[C@@H]1CN(Cc3ccccc3)CC[C@@H]1N2.[Na+]` (racemic), the IC50 was greater than 3000 µM in series [3], 75.6 µM in series [6] and 266 µM in series [2]. Further, the D in series [1] is on record as 0.2.
With `O=C([O-])Cc1ccc2[nH]c3c(c2c1)CN(Cc1ccccc1)CC3.[K+]`, the IC50 is 328 µM in series [3] and 18.2 µM in series [2]. Besides, the Ki in series [4] worked out at 11 µM; in series [5] it was 17.9 µM. Moreover, the D in series [1] was found to be 0.35. The pKa in series [7] was determined as 8.65; in series [8], 4.34.
With `Cc1ccc2c(c1)[C@H]1CN(C)CC[C@H]1N2` [STOBADINE], the IC50 in series [6] is 25.3 µM; in series [2] it was greater than 1000 µM. For the same molecule, the D in series [1] stood at 2.5.
